This is a sample that favours compounds with a hit; in the whole collection about 2.9% have one here.
PfGluPho inh = PfG6PD enzyme inhibitors, primary screen, biochemical, fluorescence intensity, uHTS. PfGluPho enzyme, NADPH resazurin-diaphorase fluorescence. inhibition, % at 20 µM. AID 504690, 2011. 350,000 compounds, 0.78% hits;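 active = inhibition reaching at least a set limit at 20 µM in the primary screen, cut at about 59% in these data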
ZTA counter = counter-screen for EBNA-1 inhibitors: inhibitors of Epstein-Barr virus ZTA | 320,000 compounds, 0.15% hits | ZTA-DNA binding, fluorescence polarization | AID 2234 | inhibition, % at 11 µM; in the data active = inhibition above about 33%
UBC13 inh = UBC13 polyubiquitin chain formation inhibitors, primary screen, biochemical, TR-FRET, uHTS. Ubiquitin-conjugating enzyme E2 N (Homo sapiens), P61088. inhibition, % at 20 µM. 330,000 compounds, 0.47% hits. AID 485273, 2010; in the data active = inhibition above about 45%, passing the limit was not always enough; inconclusive = no clear call, values can overlap the other calls
EBNA-1 inh = EBNA-1 DNA-binding inhibitors, primary screen, biochemical, fluorescence polarization. inhibition, % at 14.8 µM. AID 1950, 2009. 300,000 compounds, 0.34% hits; in the data active = inhibition above about 28%
PfM18AAP inh = PfM18AAP inhibitors, malaria aminopeptidase, primary screen, biochemical, QFRET, recombinant enzyme | M18 aspartyl aminopeptidase (Plasmodium falciparum 3D7) | H-Glu-NHMec fluorogenic cleavage | inhibition, % at 7.35 µM | 290,000 compounds, 1.2% hits | AID 1822, 2009;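 active = inhibition above the campaign mean inhibition over all tested compounds plus 3 SD, cut at about 28% in these data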
Apaf-1 inh = inhibitors of human Apaf-1 apoptosome, primary screen, biochemical, DEVD-Rh110 fluorescence, uHTS; reconstituted apoptosome caspase-3 activity; inhibition, % at 20 µM; 330,000 compounds, 0.71% hits; AID 489030, 2010; active = inhibition of at least 40% at 20 µM
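Material: reconstituted apoptosome with Apaf-1, cytochrome c, caspase-9, procaspase-3, dATP / Buffer or medium: pH 7.5 Hepes buffer with CHAPS, BSA, DTT / Also added: cytochrome c with DEVD-Rh110 / Schedule: compound with Apaf-1, dATP, procaspase-3 30 min, then 50 min reaction, room temperature / Technique: rhodamine 110 fluorescence at Ex 480/Em 540 nm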
Casp3 UBC13 ctr = CASP3 inhibitor validation, counterassay for project on UBE2N polyubiquitination blockers, biochemical, one dose | shares compounds with UBC13 inh | Recombinant caspase-3, Caspase-Glo 3/7 luminescence, 60 min | inhibition, % at 20 µM | 1,400 compounds, 4% hits;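 active = mean inhibition across replicates above about 26%, limit read from the data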
UBC13 confirm = UBC13 polyubiquitination inhibitors, single-point retest, confirmation, biochemical, TR-FRET, single concentration; shares compounds with UBC13 inh; inhibition, % at 10 µM; 1,400 compounds, 68% hits; in the data active = inhibition above about 45%; inconclusive = no clear call, values can overlap the other calls
Each line names hits and unclear results; the compound was inactive in the other large screens (follow-up assays come after a bar, where shown).

COc1ccccc1N1CCN(C(=O)c2ccc3c(=O)n(Cc4ccc5c(c4)OCO5)c(=O)[nH]c3c2)CC1	none
C[C@@H]1O[C@@H](O[C@H]2[C@H](Oc3cc(O)c4c(c3)O[C@H](c3ccc(O)cc3)CC4=O)O[C@H](CO)[C@@H](O)[C@@H]2O)[C@H](O)[C@H](O)[C@H]1O	UBC13 inh 95 | Casp3 UBC13 ctr inactive | UBC13 confirm 98
CNC[C@H](Cc1ccccc1)NC[C@@H](Cc1cccc2ccccc12)NCCc1ccc(C)cc1	UBC13 inh 96, Apaf-1 inh 48 | Casp3 UBC13 ctr inactive | UBC13 confirm 90
CC(Oc1cccc(Br)c1)C(=O)NNC(=O)c1ccccn1 (stereo unspecified)	UBC13 inh 47 (no result: ZTA counter, EBNA-1 inh, PfM18AAP inh) | Casp3 UBC13 ctr inactive | UBC13 confirm 91
O=C(Nc1nccs1)c1ccc(COc2ccccc2Cl)o1	none
Cc1c(C)c2ccc(OCC(=O)N(C)C3CCS(=O)(=O)C3)c(C)c2oc1=O (stereo unspecified)	none
CCOC(=O)c1c(NC(=O)c2ccc(C)cc2)sc2c1CC(C)(C)NC2(C)C	UBC13 inh 49, Apaf-1 inh 54 (no result: PfGluPho inh) | Casp3 UBC13 ctr inactive | UBC13 confirm inactive
Oc1ccccc1-c1n[nH]c(=S)n1Cc1ccccc1	none
C=CCOC1COC2C(OCC=C)COC12 (stereo unspecified)	none (no result: ZTA counter, UBC13 inh, EBNA-1 inh, PfM18AAP inh, Apaf-1 inh)
COc1ccc(S(=O)(=O)N2CCCCCC2)cc1C(=O)OCC(=O)NC1CCS(=O)(=O)C1 (stereo unspecified)	none (no result: ZTA counter, EBNA-1 inh, PfM18AAP inh)
CN(C)c1ccc(/C=N\Nc2ccccn2)cc1	none
C=CCn1c(SCc2ccc(Cl)cc2)nc2cc(C(=O)N3CCC(C(N)=O)CC3)ccc2c1=O	UBC13 inh 57 | Casp3 UBC13 ctr inactive | UBC13 confirm 48
COc1ccc([C@@H]2CC(=O)c3c(O)cc(O[C@@H]4OC(CO[C@@H]5OC(C)[C@H](O)[C@H](O)C5O)[C@@H](O)[C@@H](O)C4O)cc3O2)cc1O (stereo partly specified)	none (no result: PfM18AAP inh)
CCCCN1C(=O)CC2CCOC21C (stereo unspecified)	none (no result: ZTA counter, UBC13 inh, EBNA-1 inh, PfM18AAP inh, Apaf-1 inh)
Cc1cnc(C(=O)OCC(=O)NC(C)c2ccccc2)cn1 (stereo unspecified)	none (no result: ZTA counter, EBNA-1 inh, PfM18AAP inh)
Cc1ccc(-c2nc(S(=O)(=O)c3ccccc3)c(SCC(=O)NCC3CCCO3)o2)cc1 (stereo unspecified)	none
CC(=O)c1ccc(OCCCC(=O)NNC(=O)c2ccccn2)cc1	UBC13 inh 76 (no result: EBNA-1 inh, PfM18AAP inh) | Casp3 UBC13 ctr inactive | UBC13 confirm 66
Cc1ccc(C(=O)NC(C)c2ccc(-n3ccnc3)cc2)cc1S(=O)(=O)N1CCOCC1 (stereo unspecified)	UBC13 inh 73 (no result: PfM18AAP inh) | Casp3 UBC13 ctr inactive | UBC13 confirm 102
Cc1ccc(NC(=O)CSc2nc3ccccc3c(=O)n2CCCN2CCCCC2)cc1Cl	none
N#C/C(=C\c1coc2ccccc2c1=O)C(N)=S	none
O=C1c2cccc3cccc(c23)C(=O)N1CC1CCN(CC(O)COCc2ccc3c(c2)OCO3)CC1 (stereo unspecified)	UBC13 inh 95 | Casp3 UBC13 ctr inactive | UBC13 confirm 103
CCOC(=O)c1c(NC(=O)COc2ccccc2C#N)sc2c1CC(C)(C)NC2(C)C	UBC13 inh 76 | Casp3 UBC13 ctr inactive | UBC13 confirm 105
CN(Cc1ccccc1)C(=O)CCSc1nc(-c2ccc3c(c2)OCO3)cc(C(F)(F)F)n1	UBC13 inh 46 | Casp3 UBC13 ctr inactive | UBC13 confirm inactive
COC(=O)c1ccc(Cn2c(O)c(N=NC(N)=S)c3ccccc32)o1	UBC13 inh 69 | Casp3 UBC13 ctr inactive | UBC13 confirm 81
COc1ccc(OCC(=O)NNC(=O)c2ccccn2)cc1	UBC13 inh 69 | Casp3 UBC13 ctr inactive | UBC13 confirm 96
CSc1ccccc1NC(=O)CN(C)CC(=O)Nc1c(F)cccc1F	none
CCCNC(=O)c1ccc2c(=O)c(O)c(-c3ccc(Cl)c([N+](=O)[O-])c3)[nH]c2c1	none (no result: PfM18AAP inh)
NC(=O)CCCn1c(C(=O)c2cc(Cl)c(N)c(Cl)c2)c2ccc([N+](=O)[O-])cc2[n+]1[O-]	UBC13 inh 82 (no result: PfM18AAP inh) | Casp3 UBC13 ctr inactive | UBC13 confirm 78
CC[C@@H](C)[C@@H]1CN([C@@H](CN2CCC[C@H]2CN2C(N)=NC[C@H]2CC(C)C)C(C)C)C(=N)N1CCCC1CCCC1	UBC13 inh 66 (no result: ZTA counter, EBNA-1 inh, PfM18AAP inh) | Casp3 UBC13 ctr inactive | UBC13 confirm 58
CCN1CCN(Cc2ccc(NC(=O)c3cc(NC(=O)c4cncc(-c5ccc(C#N)cc5)c4)cc(OC)c3)cc2C(F)(F)F)CC1	UBC13 inh 118, Apaf-1 inh 54 (no result: PfM18AAP inh) | Casp3 UBC13 ctr inactive | UBC13 confirm 126
NC(=O)NOCc1cccc(Cl)c1	none
O=C(NN=Cc1ccc(F)cc1)c1cccc(S(=O)(=O)N2CCCC2)c1	none (no result: ZTA counter, EBNA-1 inh, PfM18AAP inh)
C[C@@H]1O[C@@H](O[C@H]2[C@H](Oc3cc(O)c4c(c3)OC(c3ccc(O)cc3)CC4=O)O[C@H](CO)[C@@H](O)[C@@H]2O)[C@H](O)[C@H](O)[C@H]1O (stereo partly specified)	UBC13 inh 97 (no result: PfM18AAP inh) | Casp3 UBC13 ctr inactive | UBC13 confirm 100
Cc1ccc2cc3c(nc2c1)N(c1ccccc1)CC3	UBC13 inh 46 | Casp3 UBC13 ctr inactive | UBC13 confirm inactive
C/C(Cl)=C\Cn1c(O)c(N=NC(N)=S)c2ccccc21	UBC13 inh 84 | Casp3 UBC13 ctr inactive | UBC13 confirm 102
Clc1cc(Cl)cc(CN2CCSCC2)c1	none
COc1ccc(OCCCC(=O)Nc2ccc(S(=O)(=O)N3CCOCC3)cc2)cc1	UBC13 inh 58 (no result: EBNA-1 inh, PfM18AAP inh) | Casp3 UBC13 ctr inactive | UBC13 confirm 55
COc1cc(CNc2ccc(N3CCOCC3)cc2)cc(Br)c1OC	none
CCCCN1C(=N)N([C@@H](CCC)CN2CCC[C@H]2CN2C(N)=NC[C@@H]2Cc2ccccc2)C[C@H]1Cc1ccccc1	UBC13 inh 54 (no result: ZTA counter, EBNA-1 inh, PfM18AAP inh) | Casp3 UBC13 ctr inactive | UBC13 confirm inactive
COc1ccccc1NC(=O)c1c(NC(=O)CCC(=O)O)sc2c1CCCCC2	none
